Source: ChEMBL document CHEMBL5329156, “Discovery and development of novel substituted monohydrazides as potent antifungal agents” (RSC Med Chem, 2023)
Converted amounts (≈) assume the structure as drawn. The source made the active and inactive calls. No cut-off for these calls is given here.

Key:
Candida albicans [1] = assay: Antibiofilm activity against Candida albicans ATCC 10231 assessed as reduction in biofilm production at 1.96 to 3.9 microg/ml by biofilm formation assay; type: functional, organism-based; conditions: dose 1.96-3.9 µg/ml
Aspergillus nidulans = assay: Antifungal activity against Aspergillus nidulans ATCC 38163 assessed as fungal growth inhibition by double dilution method; type: functional
Pichia kudriavzevii [2] = assay: Antifungal activity against Pichia kudriavzevii ATCC 6258 assessed as fungal growth inhibition by double dilution method; type: functional
Summary of the method: (§1)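 Broth microdilution after CLSI M27-A3/M38-A2 with minor changes. Single colony grown overnight in YPD at 35 °C, 200 rpm. Compound final range 0.06-31.3 µg/mL; incubated 48 h at 35 °C.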

Clavispora lusitaniae = assay: Antifungal activity against Clavispora lusitaniae AR Bank # 398 assessed as fungal growth inhibition by double dilution method; type: functional; summary of the method: as §1
[Candida] auris [3] = Antifungal activity against Candida auris AR Bank # 0384 assessed as fungal growth inhibition by double dilution method; type: functional; conditions: Candidozyma auris; summary of the method: as §1
Aspergillus fumigatus [4] = assay: Antifungal activity against Aspergillus fumigatus NRRL 5109 assessed as fungal growth inhibition by double dilution method; type: functional
[Candida] auris [5] = Antifungal activity against Candida auris AR Bank # 384 assessed as fungal growth inhibition by double dilution method; type: functional; conditions: Candidozyma auris; summary of the method: as §1
J774.A1 = assay: Cytotoxicity against J774A.1 cells assessed as reduction in cell viability at 31.3 microg/ml; type: toxicity, cell-based; conditions: mouse, dose 31.3 µg/ml
Summary of the method: (§2)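 Cells in DMEM with 10% FBS and 1% Pen/Strep, seeded at 10,000 cells/well and held overnight at 37 °C, 5% CO2. Compounds added at final 31.3-0.12 µg/mL (0.05% DMSO vehicle) for 24 h. Resazurin then added for 6 h; fluorescence read at ex 560/em 590. Triton X-100 1% as positive control; values normalized to vehicle. Run in quadruplicate.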

Candida albicans [6] = assay: Antifungal activity against itraconazole/fluconazole resistant Candida albicans ATCC MYA-1237 assessed as fungal growth inhibition by double dilution method; type: functional
Summary of the method: (§3)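 Broth microdilution after CLSI M27-A3/M38-A2 with minor modifications. A single colony was grown overnight in YPD at 35 °C with shaking at 200 rpm. Cells were mixed 1:1 with compound (final 0.06-31.3 µg/mL, from DMSO stocks) and incubated 48 h at 35 °C.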

Candida albicans [7] = assay: Antifungal activity against itraconazole/fluconazole resistant Candida albicans ATCC 90819 assessed as fungal growth inhibition by double dilution method; type: functional; summary of the method: as §3
[Candida] auris [8] = Antifungal activity against Candida auris AR Bank # 381 assessed as fungal growth inhibition by double dilution method; type: functional; conditions: Candidozyma auris; summary of the method: as §1
Saccharomyces cerevisiae [9] = assay: Antifungal activity against Saccharomyces cerevisiae AR Bank # 399 assessed as fungal growth inhibition by double dilution method; type: functional; summary of the method: as §1
Saccharomyces cerevisiae [10] = assay: Antifungal activity against Saccharomyces cerevisiae AR Bank # 400 assessed as fungal growth inhibition by double dilution method; type: functional; summary of the method: as §1
[Candida] auris [11] = Antifungal activity against Candida auris AR Bank # 385 assessed as fungal growth inhibition by double dilution method; type: functional; conditions: Candidozyma auris; summary of the method: as §1
[Candida] auris [12] = Antifungal activity against Candida auris AR Bank # 383 assessed as fungal growth inhibition by double dilution method; type: functional; conditions: Candidozyma auris; summary of the method: as §1
Nakaseomyces glabratus [13] = assay: Antifungal activity against Candida glabrata ATCC 22019 assessed as fungal growth inhibition by double dilution method; type: functional; summary of the method: as §1
[Candida] auris [14] = Antifungal activity against Candida auris AR Bank # 389 assessed as fungal growth inhibition by double dilution method; type: functional; conditions: Candidozyma auris; summary of the method: as §1
Nakaseomyces glabratus [15] = assay: Antifungal activity against Candida glabrata ATCC 2001 assessed as fungal growth inhibition by double dilution method; type: functional; summary of the method: as §1
Candida albicans [16] = assay: Antifungal activity against Candida albicans ATCC 64124 assessed as fungal growth inhibition by double dilution method; type: functional; summary of the method: as §3
[Candida] auris [17] = Antifungal activity against Candida auris AR Bank # 390 assessed as fungal growth inhibition by double dilution method; type: functional; conditions: Candidozyma auris; summary of the method: as §1
Aspergillus flavus = assay: Antifungal activity against Aspergillus flavus ATCC MYA-3631 assessed as fungal growth inhibition by double dilution method; type: functional
Candida albicans [18] = assay: Antifungal activity against itraconazole/fluconazole susceptible Candida albicans ATCC MYA-2310 assessed as fungal growth inhibition by double dilution method; type: functional; summary of the method: as §3
[Candida] auris [19] = Antifungal activity against Candida auris AR Bank # 388 assessed as fungal growth inhibition by double dilution method; type: functional; conditions: Candidozyma auris; summary of the method: as §1
Candida duobushaemulonii [20] = assay: Antifungal activity against Candida duobushaemulonii AR Bank # 391 assessed as fungal growth inhibition by double dilution method; type: functional; conditions: Candidozyma duobushaemuli; summary of the method: as §1
HepG2 = assay: Cytotoxicity against human HepG2 cells assessed as reduction in cell viability upto 31.3 microg/ml; type: toxicity, cell-based; conditions: dose < 31.3 µg/ml; summary of the method: as §2
Candida albicans [21] = assay: Antifungal activity against itraconazole/fluconazole resistant Candida albicans ATCC MYA-1003 assessed as fungal growth inhibition by double dilution method; type: functional; summary of the method: as §3
Pichia kudriavzevii [22] = assay: Antifungal activity against Pichia kudriavzevii AR Bank # 397 assessed as fungal growth inhibition by double dilution method; type: functional; summary of the method: as §1
[Candida] haemuloni [23] = Antifungal activity against Candida haemulonii AR Bank # 395 assessed as fungal growth inhibition by double dilution method; type: functional; conditions: Candidozyma haemuli; summary of the method: as §1
[Candida] auris [24] = Antifungal activity against Candida auris AR Bank # 386 assessed as fungal growth inhibition by double dilution method; type: functional; conditions: Candidozyma auris; summary of the method: as §1
Kodamaea ohmeri = assay: Antifungal activity against Kodamaea ohmeri AR Bank # 396 assessed as fungal growth inhibition by double dilution method; type: functional; summary of the method: as §1
Cryptococcus neoformans = assay: Antifungal activity against Cryptococcus neoformans ATCC MYA-895 assessed as fungal growth inhibition by double dilution method; type: functional; summary of the method: as §1
HEK293 = assay: Cytotoxicity against human HEK-293 cells assessed as reduction in cell viability at 31.3 microg/ml; type: toxicity, cell-based; conditions: dose 31.3 µg/ml; summary of the method: as §2
Aspergillus terreus = assay: Antifungal activity against Aspergillus terreus ATCC MYA-3633 assessed as fungal growth inhibition by double dilution method; type: functional
Aspergillus fumigatus [25] = assay: Antifungal activity against Aspergillus fumigatus NRRL 6113 assessed as fungal growth inhibition by double dilution method; type: functional
Candida albicans [26] = assay: Antifungal activity against Candida albicans ATCC 10231 assessed as fungal growth inhibition by double dilution method; type: functional; summary of the method: as §1
Aspergillus fumigatus [27] = assay: Antifungal activity against Aspergillus fumigatus NRRL 163 assessed as fungal growth inhibition by double dilution method; type: functional
Candida duobushaemulonii [28] = assay: Antifungal activity against Candida duobushaemulonii AR Bank # 394 assessed as fungal growth inhibition by double dilution method; type: functional; conditions: Candidozyma duobushaemuli; summary of the method: as §1
Candida albicans [29] = assay: Antifungal activity against itraconazole/fluconazole susceptible Candida albicans ATCC MYA-2876 assessed as fungal growth inhibition by double dilution method; type: functional; summary of the method: as §3
[Candida] auris [30] = Antifungal activity against Candida auris AR Bank # 387 assessed as fungal growth inhibition by double dilution method; type: functional; conditions: Candidozyma auris; summary of the method: as §1
[Candida] haemuloni [31] = Antifungal activity against Candida haemulonii AR Bank # 393 assessed as fungal growth inhibition by double dilution method; type: functional; conditions: Candidozyma haemuli; summary of the method: as §1
[Candida] auris [32] = Antifungal activity against Candida auris AR Bank # 382 assessed as fungal growth inhibition by double dilution method; type: functional; conditions: Candidozyma auris; summary of the method: as §1
Candida duobushaemulonii [33] = assay: Antifungal activity against Candida duobushaemulonii AR Bank # 392 assessed as fungal growth inhibition by double dilution method; type: functional; conditions: Candidozyma duobushaemuli; summary of the method: as §1
[Candida] auris [34] = Antifungal activity against Candida auris AR Bank # 0390 assessed as fungal growth inhibition by double dilution method; type: functional; conditions: Candidozyma auris; summary of the method: as §1

For O=C(NNc1cccc(F)c1)c1ccccn1, the Activity (Candida albicans [1]) was “Active”, the MIC (Aspergillus nidulans) was 0.49 µg/mL (≈ 2.12 µM) and the MIC (Pichia kudriavzevii [2]) was 0.24 µg/mL (≈ 1.04 µM). It also gave an MIC (Clavispora lusitaniae) of 0.98 µg/mL (≈ 4.24 µM), an MIC ([Candida] auris [3]) of 1.95 µg/mL (≈ 8.43 µM) and an MIC (Aspergillus fumigatus [4]) of over 31.3 µg/mL. For the same compound, the MIC ([Candida] auris [5]) was 1.95 µg/mL (≈ 8.43 µM), the Activity (J774.A1) was “Non-Toxic” and the MIC (Candida albicans [6]) was 0.98 µg/mL (≈ 4.24 µM). The MIC (Candida albicans [7]) was 0.49 µg/mL (≈ 2.12 µM), the MIC ([Candida] auris [8]) was 0.49 µg/mL (≈ 2.12 µM) and the MIC (Saccharomyces cerevisiae [9]) was 1.95 µg/mL (≈ 8.43 µM). For the same compound, the MIC (Saccharomyces cerevisiae [10]) was 1.95 µg/mL (≈ 8.43 µM), the MIC ([Candida] auris [11]) was 0.98 µg/mL (≈ 4.24 µM) and the MIC ([Candida] auris [12]) was 1.95 µg/mL (≈ 8.43 µM). For the same compound, the MIC (Nakaseomyces glabratus [13]) was 1.95 µg/mL (≈ 8.43 µM), the MIC ([Candida] auris [14]) was 0.12 µg/mL (≈ 0.519 µM) and the MIC (Nakaseomyces glabratus [15]) was 1.95 µg/mL (≈ 8.43 µM). The MIC (Candida albicans [16]) was 0.98 µg/mL (≈ 4.24 µM), the MIC ([Candida] auris [17]) was 0.24 µg/mL (≈ 1.04 µM) and the MIC (Aspergillus flavus) was 7.8 µg/mL (≈ 33.7 µM). The MIC (Candida albicans [18]) was 1.95 µg/mL (≈ 8.43 µM), the MIC ([Candida] auris [19]) was 0.49 µg/mL (≈ 2.12 µM) and the MIC (Candida duobushaemulonii [20]) was 0.49 µg/mL (≈ 2.12 µM). For the same compound, the Activity (HepG2) was “Non-Toxic”, the MIC (Candida albicans [21]) was 0.98 µg/mL (≈ 4.24 µM) and the MIC (Pichia kudriavzevii [22]) was 0.24 µg/mL (≈ 1.04 µM). The MIC ([Candida] haemuloni [23]) was at most 0.06 µg/mL, the MIC ([Candida] auris [24]) was 0.49 µg/mL (≈ 2.12 µM) and the MIC (Kodamaea ohmeri) was 0.24 µg/mL (≈ 1.04 µM). For the same compound, the MIC (Cryptococcus neoformans) was 0.12 µg/mL (≈ 0.519 µM), the Activity (HEK293) was “Non-Toxic” and the MIC (Aspergillus terreus) was 1.95 µg/mL (≈ 8.43 µM). The MIC (Aspergillus fumigatus [25]) was over 31.3 µg/mL, the MIC (Candida albicans [26]) was at most 0.06 µg/mL and the MIC (Aspergillus fumigatus [27]) was over 31.3 µg/mL. The MIC (Candida duobushaemulonii [28]) was 0.49 µg/mL (≈ 2.12 µM), the MIC (Candida albicans [29]) was 0.98 µg/mL (≈ 4.24 µM) and the MIC ([Candida] auris [30]) was 0.49 µg/mL (≈ 2.12 µM). It also gave an MIC ([Candida] haemuloni [31]) of 0.12 µg/mL (≈ 0.519 µM), an MIC ([Candida] auris [32]) of 0.98 µg/mL (≈ 4.24 µM) and an MIC (Candida duobushaemulonii [33]) of 0.24 µg/mL (≈ 1.04 µM). The MIC ([Candida] auris [34]) was 0.24 µg/mL (≈ 1.04 µM).
